This is an account of results in article PMC8496042 (RSC Chemical Biology, 2021).

For the test, the target named is T1, PAP(248–286) (Homo sapiens, UniProt P15309).
T1 sequence (P15309 248-286): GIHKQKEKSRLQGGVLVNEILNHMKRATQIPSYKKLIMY
Kind of test: isothermal titration calorimetry. It counts as binding. Put shortly: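 Freshly prepared monomeric peptide (600 μM) in deionized water brought to 1× PBS was titrated from the syringe into a low-volume nano-ITC cell holding the test compound (80 μM). The compound was neutralised with NaOH to physiological pH and diluted in water/PBS. Both solutions were degassed 10 min at 37 °C. Heats and enthalpies were fitted with an independent binding model.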

Compound `O=C1O[C@H]([C@@H](O)CO)C(O)=C1O` [ascorbic acid] registered a Kd of 8.59 µM.
